Where only a bound is given, the exact number is not on record here.

Results on 17 compounds are retold here after ChEMBL document CHEMBL1122569, “Synthesis and antiinflammatory activity of [(cycloalkylmethyl)phenyl]acetic acids and related compounds” (1984).

Experiment [1] deals with Rattus norvegicus. Briefly: Analgesic activity on peroral administration against Scald induced pain in rat paw. The class given is functional. The settings on record: for ED50: Rattus norvegicus, po, read-out: ID50 (the source's name). In a few lines:
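Male Wister Imamichi rats (~100 g), fasted 16 h. A hind paw was scalded at 57 °C for 6 s, then restimulated at 40 °C for 5 s. Compounds at 58–0.23 mg/kg in 0.5% tragacanth were given orally 2 h after scalding. Paw-lifting time over 30 s was recorded 1 and 2 h post-dose, and the mean used for % inhibition and ID50.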

Experiment [2] has as its system Rattus norvegicus. Description: Antiinflammatory activity on peroral administration against carrageenan paw edema. The class given is functional. The settings on record: po, read-out: ID50 (the source's name). In short, it runs like this:
(§1)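 Compound given; 30 min later 1% carrageenan in saline injected subcutaneously into the hind-paw plantar region. Paw volume measured just before and 3 h after carrageenan. ID50 from a least-squares regression line of percent inhibition against dose.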

The subject of experiment [3] is Rattus norvegicus. Description: Antiinflammatory activity on peroral administration in rat determined by Randall-Slelitto test. The class given is functional. As to conditions: po. In a few lines: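 Fasted male Wister Imamichi rats (60–90 g) received 20% brewer's yeast in the right hind paw. After 4 h, rats with pressure pain threshold below 10×30 g were dosed at 50–0.05 mg/kg. Animals were counted effective if the threshold rise exceeded twice the unmedicated control. ED50 by Litchfield–Wilcoxon.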

For experiment [4], the system named is Rattus norvegicus. Description: Analgesic activity on peroral administration against scald induced pain in rat paw. The class given is functional. As to conditions: po, read-out: ID50 (the source's name). In short, it runs like this: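 Male Wister Imamichi rats (about 100 g), fasted 16 h, had one hind paw scalded in 57 °C water for 6 s, then re-dipped in 40 °C water for 5 s. Oral dosing in 0.5% tragacanth (58–0.23 mg/kg) followed 2 h after scalding. Paw-lifting time within 30 s was scored 1 and 2 h post-dose. The mean of the two readings gave percent inhibition and ID50.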

For experiment [5], the system named is Cavia porcellus. Briefly: Analgesic activity on peroral administration against Bradykinin induced pain in guinea pig paw. As to conditions: po.
Experiment [6] has as its system Cavia porcellus. Briefly: Antipyretic activity on peroral administration against LPS-induced fever in guinea pig. It counts as functional. The settings on record: po, read-out: ID50 (the source's name). In short, it runs like this: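 Female Hartley guinea pigs (300–350 g), fasted 16 h. Fever induced with E. coli LPS at 1 µg/kg i.v. Compounds were dosed at 6.3–0.23 mg/kg. Rectal temperature was taken 1 and 2 h after dosing and the mean used. ID50 by least-squares regression of % inhibition on dose.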

Experiment [7] relates to Rattus norvegicus. Description: Gastric lesion activity on peroral administration in rat. The class given is functional. As to conditions: po. In short, it runs like this:
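Male Wister Imamichi rats (~120 g), fasted 16 h, dosed at 20–2.5 mg/kg. Killed 3.5 h later; stomachs opened along the greater curvature and rinsed with saline. Dark brown lesions of 0.5 mm length were counted under a stereomicroscope.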

Experiment [8] concerns Rattus norvegicus. Description: Antiinflammatory activity on peroral administration against adjuvant arthritis in rat. It counts as functional. As to conditions: po, read-out: ID50 (the source's name). In short, it runs like this:
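Female Lewis rats (160–200 g) received complete Freund adjuvant (heat-killed M. tuberculosis, 1 mg/mL in liquid paraffin) in the right hind paw. Dosing was 5.0–0.04 mg/kg once daily, days 0–20. Injected-paw swelling was measured by water displacement (day before vs day 21), as % inhibition versus untreated control. ID50 by least-squares regression.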

The subject of experiment [9] is Rattus norvegicus. Briefly: Antiinflammatory activity on peroral administration against carrageenan induced rat paw edema. The class given is functional. As to conditions: po, read-out: ID50 (the source's name). In short, it runs like this: as §1

As to `CC(C(=O)O)c1ccc(CC2CCC/C2=N/O)cc1` (stereo not given), the ED50 with Rattus norvegicus [1] was 4.9 mg/kg; in the experiment with Rattus norvegicus [2], 1.3 mg/kg.
In the case of `O=C(O)Cc1ccc(CC2CCC/C2=N/O)cc1` (stereo not given), the ED50 with Rattus norvegicus [1] worked out at 15 mg/kg; with Rattus norvegicus [2] it was 24.8 mg/kg.
For the compound `CC(C(=O)O)c1ccc(CC2CCCCC2=O)cc1` (stereo not given), the ED50 was 9.1 mg/kg in the experiment on Rattus norvegicus [1] and 1.2 mg/kg in the experiment with Rattus norvegicus [2].
Taken in the same sequence, the figures for `CC(C(=O)O)c1ccc(/C=C2\CCCCCC2=O)cc1` (stereo not given) were over 100 mg/kg and over 100 mg/kg.
For the compound `CC(C(=O)O)c1ccc(CC2CCCCCC2=O)cc1` (stereo not given), the ED50 with Rattus norvegicus [1] and with Rattus norvegicus [2] was over 100 mg/kg throughout.
On to `O=C(O)Cc1ccc(CC2CCCC/C2=N/O)cc1` (stereo not given), for which the figures for the ED50 with Rattus norvegicus [1] and in the experiment with Rattus norvegicus [2] were 31.1 mg/kg and 23.5 mg/kg, respectively.
In the case of `CC(C(=O)O)c1ccc(CC2CCCC2)cc1` (stereo not given), the ED50 was 5.1 mg/kg with Rattus norvegicus [1] and over 100 mg/kg in the experiment on Rattus norvegicus [2].
For the compound `CC(C(=O)O)c1ccc(CC2CCCC/C2=N/O)cc1` (stereo not given), the ED50 in the experiment with Rattus norvegicus [1] stood at 3.6 mg/kg; with Rattus norvegicus [2], 1.4 mg/kg.
For the compound `O=C(O)Cc1ccc(CC2CCCC2=O)cc1` (stereo not given), the ED50 was 23 mg/kg with Rattus norvegicus [1] and 9.1 mg/kg with Rattus norvegicus [2].
Regarding `CC(C(=O)O)c1ccc(/C=C2\CCCC2=O)cc1` (stereo not given), the ED50 with Rattus norvegicus [1] was 1.3 mg/kg; in the experiment with Rattus norvegicus [2], 1.5 mg/kg.
`CC(C(=O)O)c1ccc(CC2CCCCC/C2=N/O)cc1` (stereo not given): the ED50 in the experiment with Rattus norvegicus [1] and in the experiment on Rattus norvegicus [2] was over 100 mg/kg each time.
Take `O=C(O)Cc1ccc(CC2CCCCC2=O)cc1` (stereo not given): the figures for the ED50 in the experiment with Rattus norvegicus [1] and in the experiment with Rattus norvegicus [2] were 53.8 mg/kg and 45.7 mg/kg, respectively.
For the compound `CC(C)Cc1ccc(C(C)C(=O)O)cc1` (stereo not given) [IBUPROFEN], the ED50 in the experiment with Rattus norvegicus [1] stood at 15.9 mg/kg.
For `COc1ccc2c(c1)c(CC(=O)O)c(C)n2C(=O)c1ccc(Cl)cc1` [INDOMETHACIN], the ED50 in the experiment with Rattus norvegicus [3] was determined as 2.8 mg/kg; in the experiment on Rattus norvegicus [4], 3.5 mg/kg; in the experiment with Cavia porcellus [5], 8.3 mg/kg; with Rattus norvegicus [1] it was 3.5 mg/kg; in the experiment on Cavia porcellus [6], 9.5 mg/kg; in the experiment with Rattus norvegicus [2], 2.2 mg/kg. The same compound showed a UD50 with Rattus norvegicus [7] of 6.4 mg/kg.
Turning to `CC(C(=O)[O-])c1ccc(CC2CCCC2=O)cc1.[Na+]` (stereo not given) [LOXOPROFEN SODIUM], the ED50 with Rattus norvegicus [3] stood at 0.13 mg/kg; in the experiment on Cavia porcellus [5], 0.4 mg/kg; in the experiment with Rattus norvegicus [1] it was 0.76 mg/kg; in the experiment with Rattus norvegicus [8] it was 0.59 mg/kg; with Cavia porcellus [6] it was 0.76 mg/kg; in the experiment with Rattus norvegicus [2], 1.2 mg/kg. Further, the UD50 with Rattus norvegicus [7] was determined as 16.1 mg/kg.
Regarding `CC(C(=O)O)c1ccc(CC2CCCC2=O)cc1` (stereo not given) [LOXOPROFEN], the results for the ED50 in the experiment with Rattus norvegicus [1] and in the experiment with Rattus norvegicus [2] were 0.8 mg/kg and 1.7 mg/kg, respectively.
For `CC(C(=O)O)c1ccc(/C=C2\CCCCC2=O)cc1` (stereo not given) [PELUBIPROFEN], the ED50 amounted to 0.94 mg/kg with Rattus norvegicus [3]; 4.5 mg/kg in the experiment on Cavia porcellus [5]; 1.2 mg/kg in the experiment with Rattus norvegicus [9]; 1.8 mg/kg in the experiment on Rattus norvegicus [1]; 0.06 mg/kg in the experiment with Rattus norvegicus [8]; 1.5 mg/kg in the experiment on Cavia porcellus [6]. The ED50 in the experiment on Rattus norvegicus [2] amounted to 0.9 mg/kg. Moreover, the ID50 in the experiment on Rattus norvegicus [1] was found to be 1.7 mg/kg. Besides, the UD50 in the experiment with Rattus norvegicus [7] is 14.3 mg/kg.
